Data from ChEMBL document CHEMBL3244175, “Experimental antiulcer drugs. 2. 2-Substituted 2,4,5,6-tetrahydro-1,3,4,6,6-pentamethylcyclopenta[c]pyrrole-4-carboxamides” (1977).
Values belong to the molecule of their own block, whether it stands above or below them. Activity calls are given as the source filed them. The calls are words filed in the database; no cut-off is given here.

What was measured:
Rattus norvegicus [1] = experiment: Antisecretory activity in 5-hrs pyloric ligated rat assessed as inhibition of total acid output at 12.5 mg/kg, po administered 2 hrs prior to pyloric ligation (reference value: 0%); type: functional
Procedure, shortened: (§1)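 Rats given a single po dose (12.5–100 mg/kg) 2 h before a 5-h pyloric ligation. Gastric secretion was assayed for pH, volume (mL/100 g) and total acid output ([…]), with % inhibition relative to controls. Groups had 5–15 rats, with 39 controls. Values are means ± SE from several experiments, and significance versus control was taken at p < 0.05 or 0.01.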

Canis familiaris [2] = experiment: Antisecretory activity in histamine-stimulated dog assessed as inhibition of total acid output at 6.2 mg/kg, po administered 18 and 2 hrs prior to histamine challenge (reference value: 0%); type: functional; settings: Canis lupus familiaris
Canis familiaris [3] = experiment: Antisecretory activity in histamine-stimulated dog assessed as volume of gastric secretion at 25 mg/kg, po administered 18 and 2 hrs prior to histamine challenge measured per 15 mins (reference value: 14.7 ml); type: functional, Canis lupus familiaris, Stomach
Canis familiaris [4] = experiment: Antisecretory activity in histamine-stimulated dog assessed as volume of gastric secretion at 3.1 mg/kg, po administered 18 and 2 hrs prior to histamine challenge measured per 15 mins (reference value: 14.7 ml); type: functional, Canis lupus familiaris, Stomach
Canis familiaris [5] = experiment: Antisecretory activity in histamine-stimulated dog assessed as inhibition of total acid output at 3.1 mg/kg, po administered 18 and 2 hrs prior to histamine challenge (reference value: 0%); type: functional; settings: Canis lupus familiaris
Canis familiaris [6] = experiment: Antisecretory activity in histamine-stimulated dog assessed as inhibition of total acid output at 1.6 mg/kg, po administered 18 and 2 hrs prior to histamine challenge (reference value: 0%); type: functional; settings: Canis lupus familiaris
Rattus norvegicus [7] = experiment: Antisecretory activity in 5-hrs pyloric ligated rat assessed as volume of gastric secretion at 100 mg/kg, po administered 2 hrs prior to pyloric ligation measured per 100 gm of tissue (reference value: 4.05 +/- 0.21 ml); type: functional, Stomach; procedure, shortened: as §1
Rattus norvegicus [8] = experiment: Antisecretory activity in 5-hrs pyloric ligated rat assessed as inhibition of total acid output at 50 mg/kg, po administered 2 hrs prior to pyloric ligation (reference value: 0%); type: functional; procedure, shortened: as §1
Canis familiaris [9] = experiment: Antisecretory activity in histamine-stimulated dog assessed as inhibition of total acid output at 25 mg/kg, po administered 18 and 2 hrs prior to histamine challenge (reference value: 0%); type: functional; settings: Canis lupus familiaris
Canis familiaris [10] = experiment: Antisecretory activity in po dosed histamine-stimulated dog assessed as decrease in total acidity of gastric secretions administered 18 and 2 hrs prior to histamine challenge; type: functional, organism-based; settings: Canis lupus familiaris; Stomach
Canis familiaris [11] = experiment: Antisecretory activity in histamine-stimulated dog assessed as pH of gastric contents at 12.5 mg/kg, po administered 18 and 2 hrs prior to histamine challenge (reference value: 1 no-unit); type: functional, Canis lupus familiaris, Stomach
Rattus norvegicus [12] = experiment: Antisecretory activity in 5-hrs pyloric ligated rat assessed as volume of gastric secretion at 25 mg/kg, po administered 2 hrs prior to pyloric ligation measured per 100 gm of tissue (reference value: 4.05 +/- 0.21 ml); type: functional, Stomach; procedure, shortened: as §1
Rattus norvegicus [13] = experiment: Antisecretory activity in 5-hrs pyloric ligated rat assessed as pH of gastric contents at 25 mg/kg, po administered 2 hrs prior to pyloric ligation measured after 1 hr (reference value: 1.07 +/- 0.01 no-unit); type: functional, Stomach; procedure, shortened: as §1
Canis familiaris [14] = experiment: Antisecretory activity in histamine-stimulated dog assessed as pH of gastric contents at 6.2 mg/kg, po administered 18 and 2 hrs prior to histamine challenge (reference value: 1 no-unit); type: functional, Canis lupus familiaris, Stomach
Rattus norvegicus [15] = experiment: Antisecretory activity in 5-hrs pyloric ligated rat assessed as volume of gastric secretion at 12.5 mg/kg, po administered 2 hrs prior to pyloric ligation measured per 100 gm of tissue (reference value: 4.05 +/- 0.21 ml); type: functional, Stomach; procedure, shortened: as §1
Trachea = experiment: Anticholinergic activity in guinea pig trachea assessed as carbamylcholine-induced constriction at 10 uM; type: functional, tissue-based; settings: Cavia porcellus
Procedure, shortened: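 Guinea pig trachea set up in the same bath system as the auricle preparation. Compound in Me2SO-H2O was added to the bath at 10^-5 M. Read-out was the dose-related response to carbamylcholine.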

Rattus norvegicus [16] = experiment: Antisecretory activity in 5-hrs pyloric ligated rat assessed as pH of gastric contents at 50 mg/kg, po administered 2 hrs prior to pyloric ligation measured after 1 hr (reference value: 1.07 +/- 0.01 no-unit); type: functional, Stomach; procedure, shortened: as §1
Canis familiaris [17] = experiment: Antisecretory activity in po dosed histamine-stimulated dog assessed as decrease in volume of gastric secretions administered 18 and 2 hrs prior to histamine challenge; type: functional, organism-based; settings: Canis lupus familiaris; Stomach
Rattus norvegicus [18] = experiment: Antisecretory activity in 5-hrs pyloric ligated rat assessed as pH of gastric contents at 100 mg/kg, po administered 2 hrs prior to pyloric ligation measured after 1 hr (reference value: 1.07 to 1.1 no-unit); type: functional, Stomach
Rattus norvegicus [19] = experiment: Antisecretory activity in 5-hrs pyloric ligated rat assessed as inhibition of total acid output at 100 mg/kg, po administered 2 hrs prior to pyloric ligation (reference value: 0%); type: functional; procedure, shortened: as §1
Canis familiaris [20] = experiment: Antisecretory activity in histamine-stimulated dog assessed as pH of gastric contents at 25 mg/kg, po administered 18 and 2 hrs prior to histamine challenge (reference value: 1 no-unit); type: functional, Canis lupus familiaris, Stomach
Canis familiaris [21] = experiment: Antisecretory activity in histamine-stimulated dog assessed as pH of gastric contents at 1.6 mg/kg, po administered 18 and 2 hrs prior to histamine challenge (reference value: 1 no-unit); type: functional, Canis lupus familiaris, Stomach
Canis familiaris [22] = experiment: Antisecretory activity in histamine-stimulated dog assessed as volume of gastric secretion at 12.5 mg/kg, po administered 18 and 2 hrs prior to histamine challenge measured per 15 mins (reference value: 14.7 ml); type: functional, Canis lupus familiaris, Stomach
Canis familiaris [23] = experiment: Antisecretory activity in histamine-stimulated dog assessed as pH of gastric contents at 3.1 mg/kg, po administered 18 and 2 hrs prior to histamine challenge (reference value: 1 no-unit); type: functional, Canis lupus familiaris, Stomach
[24] = target: Histamine H2 receptor (Cavia porcellus) (UniProt P47747); experiment: Inhibition of histamine H2 receptor in guinea pig atria assessed as inhibition of histamine response
Histamine H2 receptor (Cavia porcellus), sequence (P47747 whole entry): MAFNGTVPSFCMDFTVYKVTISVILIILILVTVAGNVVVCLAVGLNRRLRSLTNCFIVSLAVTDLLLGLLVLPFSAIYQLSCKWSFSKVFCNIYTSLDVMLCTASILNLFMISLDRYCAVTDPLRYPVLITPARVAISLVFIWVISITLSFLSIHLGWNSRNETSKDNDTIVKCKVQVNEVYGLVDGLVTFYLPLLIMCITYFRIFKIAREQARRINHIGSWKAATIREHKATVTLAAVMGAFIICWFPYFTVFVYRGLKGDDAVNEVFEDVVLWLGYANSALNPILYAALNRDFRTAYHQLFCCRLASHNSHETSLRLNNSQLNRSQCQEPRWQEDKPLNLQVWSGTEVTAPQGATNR

Rattus norvegicus [25] = experiment: Antisecretory activity in po dosed 5-hrs pyloric ligated rat assessed as decrease in volume of gastric secretions administered 2 hrs prior to pyloric ligation; type: functional, organism-based; settings: Stomach; procedure, shortened: as §1
Rattus norvegicus [26] = experiment: Antisecretory activity in 5-hrs pyloric ligated rat assessed as pH of gastric contents at 12.5 mg/kg, po administered 2 hrs prior to pyloric ligation measured after 1 hr (reference value: 1.07 +/- 0.01 no-unit); type: functional, Stomach; procedure, shortened: as §1
Canis familiaris [27] = experiment: Antisecretory activity in po dosed histamine-stimulated dog assessed as increase in pH of gastric secretions administered 18 and 2 hrs prior to histamine challenge; type: functional, organism-based; settings: Canis lupus familiaris; Stomach
Canis familiaris [28] = experiment: Antisecretory activity in histamine-stimulated dog assessed as volume of gastric secretion at 6.2 mg/kg, po administered 18 and 2 hrs prior to histamine challenge measured per 15 mins (reference value: 14.7 ml); type: functional, Canis lupus familiaris, Stomach
Rattus norvegicus [29] = experiment: Antisecretory activity in 5-hrs pyloric ligated rat assessed as volume of gastric secretion at 50 mg/kg, po administered 2 hrs prior to pyloric ligation measured per 100 gm of tissue (reference value: 4.05 +/- 0.21 ml); type: functional, Stomach; procedure, shortened: as §1
Canis familiaris [30] = experiment: Antisecretory activity in histamine-stimulated dog assessed as volume of gastric secretion at 1.6 mg/kg, po administered 18 and 2 hrs prior to histamine challenge measured per 15 mins (reference value: 14.7 ml); type: functional, Canis lupus familiaris, Stomach
Canis familiaris [31] = experiment: Antisecretory activity in histamine-stimulated dog assessed as inhibition of total acid output at 12.5 mg/kg, po administered 18 and 2 hrs prior to histamine challenge (reference value: 0%); type: functional; settings: Canis lupus familiaris
Rattus norvegicus [32] = experiment: Antisecretory activity in 5-hrs pyloric ligated rat assessed as inhibition of total acid output at 25 mg/kg, po administered 2 hrs prior to pyloric ligation (reference value: 0%); type: functional; procedure, shortened: as §1
Rattus norvegicus [33] = experiment: Antisecretory activity in po dosed 5-hrs pyloric ligated rat assessed as decrease in total acidity of gastric secretions administered 2 hrs prior to pyloric ligation; type: functional, organism-based; settings: Stomach; procedure, shortened: as §1
Mus musculus = species on record: Mus musculus; experiment: Anticholinergic activity in mouse assessed as induction of mydriasis; type: functional, organism-based
Rattus norvegicus [34] = experiment: Antisecretory activity in po dosed 5-hrs pyloric ligated rat assessed as increase in pH of gastric secretions administered 2 hrs prior to pyloric ligation measured after 1 hr; type: functional, organism-based; settings: Stomach; procedure, shortened: as §1
Heart = experiment: Anticholinergic activity in guinea pig auricle assessed as carbamylcholine-induced depression of heart rate after 5 mins; type: functional, tissue-based; settings: Cavia porcellus
Procedure, shortened: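 Isolated guinea pig auricles in Krebs-Henseleit solution at 35 °C. Compound dissolved in Me2SO-H2O, added to the bath, and left on the tissue for 5 min. Read-out was the dose-related carbamylcholine-induced fall in spontaneous heart rate.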

Rattus norvegicus [35] = experiment: Antisecretory activity in 5-hrs pyloric ligated rat assessed as pH of gastric contents at 100 mg/kg, po administered 2 hrs prior to pyloric ligation measured after 1 hr (reference value: 1.1 no-unit); type: functional, Stomach

inhibition [24]: Active
Structure (SMILES): Cc1c2c(c(C)n1-c1ccccc1)C(C)(C(N)=O)CC2(C)C (stereo unspecified)
inhibition in vivo at 12.5 mg/kg (Rattus norvegicus [1]): 41%
inhibition in vivo at 6.2 mg/kg (Canis familiaris [2]): 95%
Activity (Canis familiaris [3]): 2.4 mL
Activity (Canis familiaris [4]): 3.8 mL
inhibition in vivo at 3.1 mg/kg (Canis familiaris [5]): 84%
inhibition in vivo at 1.6 mg/kg (Canis familiaris [6]): 49%
Activity (Rattus norvegicus [7]): 1.19 mL
inhibition in vivo at 50 mg/kg (Rattus norvegicus [8]): 75%
inhibition in vivo at 25 mg/kg (Canis familiaris [9]): 93%
inhibition (Canis familiaris [10]): Dose-dependent effect
pH (Canis familiaris [11]): 4.7
Activity (Rattus norvegicus [12]): 2.16 mL
pH (Rattus norvegicus [13]): 1.83
pH (Canis familiaris [14]): 3.9
Activity (Rattus norvegicus [15]): 2.66 mL
Activity (Trachea): inactive
pH (Rattus norvegicus [16]): 3.28
inhibition (Canis familiaris [17]): Dose-dependent effect
pH (Rattus norvegicus [18]): 6.2
inhibition in vivo at 100 mg/kg (Rattus norvegicus [19]): 100%
pH (Canis familiaris [20]): 6.7
pH (Canis familiaris [21]): 1.2
Activity (Canis familiaris [22]): 4.8 mL
pH (Canis familiaris [23]): 1.8
inhibition (Rattus norvegicus [25]): Dose-dependent effect
pH (Rattus norvegicus [26]): 1.34
Activity (Canis familiaris [27]): Dose-dependent effect
Activity (Canis familiaris [28]): 2 mL
Activity (Rattus norvegicus [29]): 1.66 mL
Activity (Canis familiaris [30]): 11.9 mL
inhibition in vivo at 12.5 mg/kg (Canis familiaris [31]): 88%
inhibition in vivo at 25 mg/kg (Rattus norvegicus [32]): 52%
inhibition (Rattus norvegicus [33]): Dose-dependent effect
Activity (Mus musculus): inactive
Activity (Rattus norvegicus [34]): Dose-dependent effect
Activity (Heart): inactive

Structure (SMILES): Cc1c2c(c(C)n1CC1CC1)C(C)(C(N)=O)CC2(C)C (stereo unspecified)
pH (Rattus norvegicus [35]): 5.1

Structure (SMILES): Cc1c2c(c(C)n1-c1ccc(Cl)cc1)C(C)(C(N)=O)CC2(C)C (stereo unspecified)
pH (Rattus norvegicus [35]): 1.2

Structure (SMILES): CCn1c(C)c2c(c1C)C(C)(C(N)=O)CC2(C)C (stereo unspecified)
pH (Rattus norvegicus [35]): 4.8

Structure (SMILES): Cc1c2c(c(C)n1-c1ccccc1Cl)C(C)(C(N)=O)CC2(C)C (stereo unspecified)
pH (Rattus norvegicus [35]): 1.1

Structure (SMILES): CCCCn1c(C)c2c(c1C)C(C)(C(N)=O)CC2(C)C (stereo unspecified)
pH (Rattus norvegicus [35]): 2.5

Structure (SMILES): Cc1c2c(c(C)n1C1CCC1)C(C)(C(N)=O)CC2(C)C (stereo unspecified)
pH (Rattus norvegicus [35]): 2.2

Structure (SMILES): Cc1ccc(-n2c(C)c3c(c2C)C(C)(C(N)=O)CC3(C)C)cc1 (stereo unspecified)
pH (Rattus norvegicus [35]): 1.1

Structure (SMILES): Cc1c2c(c(C)n1Cc1ccccc1)C(C)(C(N)=O)CC2(C)C (stereo unspecified)
pH (Rattus norvegicus [35]): 1

Structure (SMILES): Cc1cccc(-n2c(C)c3c(c2C)C(C)(C(N)=O)CC3(C)C)c1 (stereo unspecified)
pH (Rattus norvegicus [35]): 1.2
